Reference: ChEMBL document CHEMBL4251600, “Bioactive products from singlet oxygen photooxygenation of cannabinoids” (Eur J Med Chem, 2018)
Values after ≈ are worked out from the molar mass of the structure shown. Active and inactive are the calls of the source. No cut-off for these calls is given here.

Columns and labels:
[1] = tested on: Leishmania donovani; test: Antileishmanial activity against Leishmania donovani promastigotes incubated for 48 hrs by alamar blue assay; format: functional, organism-based; settings: Leishmania donovani, 48 h; for IC50: read-out: IC50; for IC90: read-out: IC90
[2] = tested on: Cryptococcus neoformans; test: Antifungal activity against Cryptococcus neoformans by alamar blue assay; format: functional, organism-based; settings: for IC50: read-out: IC50
[3] = tested on: Pichia kudriavzevii; test: Antifungal activity against Candida krusei by modified CLSI based method; format: functional, organism-based
[4] = tested on: Staphylococcus aureus; test: Antimicrobial activity against Staphylococcus aureus by modified CLSI based method; format: functional, organism-based; settings: for IC50: read-out: IC50
[5] = tested on: Nakaseomyces glabratus; test: Antifungal activity against Candida glabrata by modified CLSI based method; format: functional, organism-based
[6] = tested on: Staphylococcus aureus; test: Antimicrobial activity against methicillin-resistant Staphylococcus aureus by modified CLSI based method; format: functional, organism-based
[7] = tested on: Plasmodium falciparum; test: Antiplasmodial activity against chloroquine-resistant Plasmodium falciparum W2 infected in red blood cells incubated for 72 hrs by parasite LDH release based colorimetric assay; format: functional, organism-based; settings: W2, 72 h
[8] = tested on: Plasmodium falciparum; test: Antiplasmodial activity against chloroquine-sensitive Plasmodium falciparum D6 infected in red blood cells incubated for 72 hrs by parasite LDH release based colorimetric assay; format: functional, organism-based; settings: D6, 72 h
[9] = target: T1, Cannabinoid receptor 2 (Homo sapiens, UniProt P34972); test: Displacement of [3H]CP-55,940 from recombinant human full length CB2 receptor expressed in HEK293 cell membranes after 90 mins by topcount method
T1 sequence (P34972 whole entry): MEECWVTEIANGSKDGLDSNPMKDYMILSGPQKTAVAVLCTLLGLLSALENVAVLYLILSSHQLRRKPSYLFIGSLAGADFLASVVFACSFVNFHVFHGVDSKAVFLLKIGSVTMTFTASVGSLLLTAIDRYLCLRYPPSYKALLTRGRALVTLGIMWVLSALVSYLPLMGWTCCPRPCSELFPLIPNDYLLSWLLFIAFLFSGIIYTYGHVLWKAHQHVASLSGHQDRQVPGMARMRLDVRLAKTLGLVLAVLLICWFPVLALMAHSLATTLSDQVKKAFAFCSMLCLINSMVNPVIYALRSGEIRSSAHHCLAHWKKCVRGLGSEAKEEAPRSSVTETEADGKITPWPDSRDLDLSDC

[10] = target: T1, Cannabinoid receptor 2; test: Agonist activity at recombinant human full length CB2 receptor expressed in HEK293 cell membranes at 100 uM after 2 hrs by [35S]GTP-gammaS binding assay relative to CP-55,940; format: functional
[11] = target: T2, Cannabinoid receptor 1 (Homo sapiens, UniProt P21554); test: Agonist activity at recombinant human full length CB1 receptor expressed in HEK293 cell membranes after 2 hrs by [35S]GTP-gammaS binding assay; format: functional
T2 sequence (P21554 whole entry): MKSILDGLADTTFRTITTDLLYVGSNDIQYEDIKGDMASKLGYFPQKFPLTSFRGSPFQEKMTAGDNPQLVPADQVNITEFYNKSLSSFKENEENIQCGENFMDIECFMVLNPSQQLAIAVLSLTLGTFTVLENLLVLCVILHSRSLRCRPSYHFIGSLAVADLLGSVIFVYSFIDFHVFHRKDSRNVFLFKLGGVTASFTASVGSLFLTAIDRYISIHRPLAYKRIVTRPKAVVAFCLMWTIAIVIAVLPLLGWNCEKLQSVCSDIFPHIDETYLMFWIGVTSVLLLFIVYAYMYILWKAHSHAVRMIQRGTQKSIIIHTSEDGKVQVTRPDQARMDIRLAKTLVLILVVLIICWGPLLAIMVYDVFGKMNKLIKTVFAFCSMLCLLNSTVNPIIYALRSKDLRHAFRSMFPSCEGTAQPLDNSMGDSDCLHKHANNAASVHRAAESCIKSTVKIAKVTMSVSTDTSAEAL
Method in brief: (§1)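 Membranes (20 µg/well) from HEK293 cells stably transfected with human CB1 or CB2 cDNA were incubated with test compound and 0.5 nM [35S]-GTP-γS. Buffer: 50 mM Tris-HCl, 0.2 mM EGTA, 9 mM MgCl2, 150 mM NaCl, 50 µM GDP, 1.4 mg/ml BSA. Incubation ran 2 h at 30°C and was stopped by vacuum filtration through GF/B filters with cold Tris-HCl. Nonspecific binding was taken with 40 µM GTP-γS.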

[12] = target: T2, Cannabinoid receptor 1; test: Displacement of [3H]CP-55,940 from recombinant human full length CB1 receptor expressed in HEK293 cell membranes after 90 mins by topcount method
[13] = target: T1, Cannabinoid receptor 2; test: Agonist activity at recombinant human full length CB2 receptor expressed in HEK293 cell membranes after 2 hrs by [35S]GTP-gammaS binding assay; format: functional; method in brief: as §1
[14] = target: T2, Cannabinoid receptor 1; test: Agonist activity at recombinant human full length CB1 receptor expressed in HEK293 cell membranes at 100 uM after 2 hrs by [35S]GTP-gammaS binding assay relative to CP-55,940; format: functional
[15] = tested on: SK-MEL; test: Anticancer activity against human SK-MEL cells assessed as cell growth inhibition incubated for 48 hrs by neutral red dye based assay; format: functional
[16] = tested on: BT-549; test: Anticancer activity against human BT549 cells assessed as cell growth inhibition incubated for 48 hrs by neutral red dye based assay; format: functional; settings: BT-549, 48 h
[17] = tested on: SK-OV-3; test: Anticancer activity against human SKOV3 cells assessed as cell growth inhibition up to 10 ug/ml incubated for 48 hrs by neutral red dye based assay; format: functional
[18] = tested on: LLC-PK1; test: Cytotoxicity against pig LLC-PK1 cells assessed as cell growth inhibition incubated for 48 hrs by neutral red dye based assay; design: species or system Sus scrofa; settings: Sus scrofa, LLC-PK1, 48 h; read-out: IC50
[19] = tested on: KB; test: Anticancer activity against human KB cells assessed as cell growth inhibition up to 10 ug/ml incubated for 48 hrs by neutral red dye based assay; format: functional
[20] = Cryptococcus neoformans, read-out: MIC
[21] = Staphylococcus aureus, read-out: MIC
[22] = Staphylococcus aureus, read-out: IC50

Structure (SMILES)	IC50 [1] [µg/mL]	IC90 [1] [µg/mL]	IC50 ([2]; Cryptococcus neoformans) [µg/mL]	MIC [2, 20] [µg/mL]	IC50 ([4]; Staphylococcus aureus) [µg/mL]	IC50 [7] [µg/mL]	IC50 [3]	MIC [3]	IC50 [5]	MIC [5]	IC50 [8] [µg/mL]	IC50 [9] [nM]	Ki [9] [nM]	IC50 [12] [nM]	Ki [12] [nM]	further results
C[C@@H]1[C@H](O)[C@@H](C)/C=C/C=C/C=C/C=C/C=C/C=C/C=C/[C@H](O[C@@H]2O[C@H](C)[C@@H](O)[C@H](N)[C@@H]2O)C[C@@H]2O[C@](O)(C[C@@H](O)C[C@@H](O)[C@H](O)CC[C@@H](O)C[C@@H](O)CC(=O)O[C@H]1C)C[C@H](O)[C@H]2C(=O)O [AMPHOTERICIN B]	0.16 (≈ 0.173 µM)	0.33 (≈ 0.357 µM)	1.36 (≈ 1.47 µM)	2.5 (≈ 2.71 µM)	–	–	–	–	–	–	–	–	–	–	–	–
CCCCCC1=CC(=O)C2=C(OC(C)(C)[C@@H]3C=CC(C)(OO)C[C@@H]23)C1=O (stereo partly drawn)	0.7 (≈ 1.94 µM)	1.2 (≈ 3.33 µM)	0.93 (≈ 2.58 µM)	2.5 (≈ 6.94 µM)	1.3 (≈ 3.61 µM)	–	–	–	–	–	–	–	–	–	–	MIC ([3]; Pichia kudriavzevii): 10 µg/mL (≈ 27.7 µM); IC50 ([3]; Pichia kudriavzevii, read-out: IC50): 5.77 µg/mL (≈ 16 µM); MIC [4, 21]: 2.5 µg/mL (≈ 6.94 µM); MIC ([5]; Nakaseomyces glabratus): 10 µg/mL (≈ 27.7 µM); IC50 ([5]; Nakaseomyces glabratus, read-out: IC50): 6.54 µg/mL (≈ 18.1 µM); MIC ([6]; Staphylococcus aureus): 5 µg/mL (≈ 13.9 µM); IC50 [6, 22]: 2.63 µg/mL (≈ 7.3 µM)
CCCCCc1cc(O)c2c(c1)OC(C)(C)C1=C2C(OCC)C(C)(O)CC1 (stereo not drawn)	3 (≈ 8.01 µM)	6 (≈ 16 µM)	4.57 (≈ 12.2 µM)	–	4.86 (≈ 13 µM)	3.7 (≈ 9.88 µM)	Not Active	inactive	Not Active	inactive	3.6 (≈ 9.61 µM)	–	–	–	–	MIC [4]: inactive; MIC [2]: inactive; MIC [6]: inactive; IC50 [6, 22]: 17.1 µg/mL (≈ 45.6 µM)
CCCCCc1cc2c(c(OS(=O)(=O)c3ccc(C)cc3)c1)[C@@H]1CC(C)(OO)C=C[C@H]1C(C)(C)O2 (stereo partly drawn)	–	–	–	–	–	–	–	–	–	–	–	421	211	275	137	Emax [10]: 90%; IC50 [11]: 97 nM; Ki [11]: 48 nM; IC50 [13]: 1750 nM; Ki [13]: 876 nM; Emax [14]: 20%
C[C@@H]1CC[C@H]2[C@@H](C)C(=O)O[C@@H]3O[C@@]4(C)CC[C@@H]1[C@]32OO4 [ARTEMISININ]	–	–	–	–	–	0.014 (≈ 0.0496 µM)	–	–	–	–	–	–	–	–	–	–
CCCCCc1cc(OC(C)=O)c2c(c1)OC(C)(C)C1=C2C2OC2(C)CC1 (stereo not drawn)	–	–	–	–	–	–	–	–	–	–	–	927	464	573	286	–
CCCCCC1=CC(=O)C2=C(OC(C)(C)c3ccc(C)cc32)C1=O	–	–	4.44 (≈ 13.7 µM)	20 (≈ 61.6 µM)	> 20	–	Not Active	inactive	Not Active	inactive	–	–	–	–	–	MIC [4]: inactive; IC50 [15]: 7.6 µg/mL (≈ 23.4 µM); IC50 [16]: 6.05 µg/mL (≈ 18.6 µM); IC50 [17]: Not Active; IC50 [18]: 5.65 µg/mL (≈ 17.4 µM); IC50 [19]: Not Active; IC50 [6]: Not Active; MIC [6]: inactive
CCCCCc1cc2c(c(OS(=O)(=O)c3ccc(C)cc3)c1)[C@H]1[C@@H](CC=C(C)[C@@H]1OO)C(C)(C)O2	–	–	–	–	–	–	–	–	–	–	–	851	426	1020	512	–
CCCCCc1cc(O)c2c(c1)OC(C)(C)C1=C2C(OC(C)=O)C(C)(OC)CC1 (stereo not drawn)	–	–	–	–	–	3 (≈ 7.45 µM)	–	–	–	–	3.3 (≈ 8.2 µM)	1980	990	2800	1400	–
C=C1C[C@H]2c3c(O)cc(CCCCC)cc3OC(C)(C)[C@@H]2C[C@H]1O	–	–	8.34 (≈ 25.2 µM)	–	10.7 (≈ 32.4 µM)	1.7 (≈ 5.14 µM)	Not Active	inactive	Not Active	inactive	2.4 (≈ 7.26 µM)	–	–	–	–	MIC [4]: inactive; MIC [2]: inactive; IC50 [6]: Not Active; MIC [6]: inactive
CCCCCc1cc2c(c(OS(=O)(=O)c3ccc(C)cc3)c1)C1=C(CC[C@](C)(O)[C@H]1OCC)C(C)(C)O2	4.5 (≈ 8.51 µM)	22 (≈ 41.6 µM)	–	–	–	1.8 (≈ 3.4 µM)	–	–	–	–	2.2 (≈ 4.16 µM)	–	–	–	–	–
C=C1C[C@H]2C3=C(OC(C)(C)[C@@H]2C[C@H]1O)C(=O)C(CCCCC)=CC3=O	0.6 (≈ 1.74 µM)	1.3 (≈ 3.77 µM)	1.84 (≈ 5.34 µM)	5 (≈ 14.5 µM)	2.03 (≈ 5.89 µM)	–	Not Active	inactive	Not Active	inactive	–	–	–	–	–	MIC [4, 21]: 2.5 µg/mL (≈ 7.26 µM); MIC ([6]; Staphylococcus aureus): 10 µg/mL (≈ 29 µM); IC50 [6, 22]: 5.53 µg/mL (≈ 16.1 µM)
